# Calls of active or inactive are those of the source.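 How the source made its calls: active means activation of at least 10% at the 50 µM dose, scaled between neutral and positive controls; inactive means the rest.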
# Assay: inducers of mitochondrial cyt c release – biochemical, isolated mitochondria, cytochrome c ELISA, dry powder, orthogonal assay for A1 inhibitor project, confirmation (AID 504412)
# Settings: CHL-1 A1-2A-BIM mitochondria, stronger effect = higher value
# Method in brief: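 Assay system: A1-2A-BIM CHL-1 cell mitochondria; Buffer or medium: trehalose AT buffer, pH 7.7, 80 mM KCl; Incubation: compound treatment 30 min, 30 °C; Signal: cytochrome c ELISA, A450 with 540 nm correction; Controls: DMSO low, DMSO with tBid high; Evaluation: cytochrome c freed from mitochondria into supernatant.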
smiles,measurement,setting,value
Cn1c(=O)c([N+](=O)[O-])c(Cl)c2ccccc21,activation,at 50 µM,25.6% (active)
same,activation,"cytochrome c release, at 10 µM",10.1%

# From PubChem BioAssay AID504412 (Broad Institute, 2011)
